For data set [1], the target named is T1, Serine/threonine-protein kinase D1 (Homo sapiens) (UniProt Q15139).
T1 sequence (whole entry): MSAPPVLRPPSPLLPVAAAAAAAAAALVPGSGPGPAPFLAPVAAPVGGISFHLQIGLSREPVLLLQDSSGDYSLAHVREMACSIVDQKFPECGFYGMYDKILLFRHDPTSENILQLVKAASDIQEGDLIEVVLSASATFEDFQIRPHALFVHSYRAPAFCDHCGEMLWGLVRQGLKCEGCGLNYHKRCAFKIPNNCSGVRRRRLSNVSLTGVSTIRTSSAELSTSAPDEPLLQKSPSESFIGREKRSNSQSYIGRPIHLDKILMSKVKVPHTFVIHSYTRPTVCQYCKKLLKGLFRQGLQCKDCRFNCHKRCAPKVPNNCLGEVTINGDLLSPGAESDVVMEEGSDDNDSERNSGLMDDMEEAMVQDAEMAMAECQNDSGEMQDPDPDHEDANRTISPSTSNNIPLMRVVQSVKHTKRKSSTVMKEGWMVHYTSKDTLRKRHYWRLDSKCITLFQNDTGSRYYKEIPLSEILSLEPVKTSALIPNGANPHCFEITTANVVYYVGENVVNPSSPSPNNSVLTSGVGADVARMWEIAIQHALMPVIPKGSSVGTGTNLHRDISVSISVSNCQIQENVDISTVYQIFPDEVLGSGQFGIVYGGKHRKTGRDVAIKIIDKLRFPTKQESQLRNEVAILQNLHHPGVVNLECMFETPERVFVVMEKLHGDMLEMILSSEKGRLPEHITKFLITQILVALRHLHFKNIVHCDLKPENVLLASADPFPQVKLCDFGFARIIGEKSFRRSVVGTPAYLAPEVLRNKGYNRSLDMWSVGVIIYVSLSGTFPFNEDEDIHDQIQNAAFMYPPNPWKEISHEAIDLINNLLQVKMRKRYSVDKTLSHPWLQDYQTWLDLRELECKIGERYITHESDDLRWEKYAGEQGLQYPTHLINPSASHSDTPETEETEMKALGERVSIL
Kind of data set: Inhibition of PKD1 autophosphorylation at 1 uM.

The target in data set [2] is T2, Serine/threonine-protein kinase D2 (Homo sapiens, UniProt Q9BZL6).
T2 sequence (Q9BZL6 whole entry): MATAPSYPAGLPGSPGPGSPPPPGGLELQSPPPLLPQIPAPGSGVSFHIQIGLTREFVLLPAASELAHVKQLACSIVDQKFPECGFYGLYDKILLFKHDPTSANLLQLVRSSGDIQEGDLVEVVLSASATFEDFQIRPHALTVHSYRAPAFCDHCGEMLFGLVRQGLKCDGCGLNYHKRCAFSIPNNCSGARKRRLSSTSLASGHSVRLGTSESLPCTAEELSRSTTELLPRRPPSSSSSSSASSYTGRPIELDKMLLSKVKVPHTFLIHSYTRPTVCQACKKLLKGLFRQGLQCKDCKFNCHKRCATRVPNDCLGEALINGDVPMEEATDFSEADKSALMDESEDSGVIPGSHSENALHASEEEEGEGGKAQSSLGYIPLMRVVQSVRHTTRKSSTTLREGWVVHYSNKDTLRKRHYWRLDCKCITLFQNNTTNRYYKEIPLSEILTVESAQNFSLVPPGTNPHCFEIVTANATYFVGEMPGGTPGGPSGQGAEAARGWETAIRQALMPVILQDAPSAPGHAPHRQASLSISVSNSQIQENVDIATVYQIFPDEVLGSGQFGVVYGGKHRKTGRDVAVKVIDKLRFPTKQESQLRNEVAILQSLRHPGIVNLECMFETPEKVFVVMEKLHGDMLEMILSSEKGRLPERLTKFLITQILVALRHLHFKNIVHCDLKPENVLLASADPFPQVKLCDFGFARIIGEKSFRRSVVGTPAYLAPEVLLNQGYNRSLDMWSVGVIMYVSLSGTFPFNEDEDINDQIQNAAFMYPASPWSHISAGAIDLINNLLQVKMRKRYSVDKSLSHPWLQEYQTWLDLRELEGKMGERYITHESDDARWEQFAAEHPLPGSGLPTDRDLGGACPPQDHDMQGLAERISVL
Kind of data set: Inhibition of PKD2 by TR-FRET assay.

Data set [3] is described as follows: Clearance in Sprague-Dawley rat at 2 mg/kg, iv and 5 mg/kg, po. Particulars: in vivo. It is filed as ADME, organism-based. In outline:
(§1)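 Rats dosed iv 2 mg/kg (n = 2) or po 5 mg/kg (n = 3) in 10% NMP, 10% Cremophor, 80% pH 4.63 buffer. PK parameters derived from iv dosing, reported as mean ± SD.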

Data set [4] is described as follows: Half life in rats after 2 mg/kg intravenous dose. It is filed as ADME, organism-based. More on the design: dose 2 mg/kg, route intravenous. Particulars: Sprague-Dawley, rat, in vivo. The method in brief: as §1
Data set [5] deals with Calcium/calmodulin-dependent protein kinase type 1D (Homo sapiens) (UniProt Q8IU85). Nature of the data set: Inhibition of CaMK1delta. Particulars: concentration not given here. In outline:
(§2)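 Selectivity screen run externally (Invitrogen SelectScreen). Percent inhibition measured at 1 μM compound, mean of 2 measurements.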

Data set [6] concerns the target Serine/threonine-protein kinase MARK1 (Homo sapiens) (UniProt Q9P0L2). Kind of data set: Inhibition of human MARK1. Particulars: concentration not given here. In outline:
as §2

Data set [7] addresses G protein-coupled receptor kinase 5 (Homo sapiens) (UniProt P34947). Nature of the data set: Inhibition of human GRK5. Particulars: concentration not given here. The method in brief:
as §2

Data set [8] deals with Protein kinase C delta type (Homo sapiens) (UniProt Q05655). Nature of the data set: Inhibition of human PKCdelta. Particulars: concentration not given here. In outline:
as §2

The nature of data set [9]: Inhibition of alpha1 adrenoceptor.
Data set [10] is filed under the species Rattus norvegicus. Nature of the data set: Inhibition of PMA-induced PKD autophosphorylation in Dahl salt-sensitive rat PBMC. In outline:
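Male Dahl salt-sensitive rats, 6–7 weeks old, were switched from a 0.49% to an 8.0% NaCl diet for 2 weeks. Dosing was daily sc (1.0 mL/kg) with vehicle (10% 1 N HCl/90% of 10% captisol, pH 4.6 buffer) or 0.5, 1.5 or 5 mg/kg compound. On day 14, PBMCs were isolated and stimulated with PMA. The read-out was PKD Ser916 autophosphorylation.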

The test system of data set [11] is Rattus norvegicus. Kind of data set: Antihypertensive activity in thoracic aortic banded Sprague-Dawley rat assessed as inhibition of cardia hypertrophy at 5 mg/kg, sc. It is filed as functional, organism-based. Particulars: Aorta. More on the design: dose 5 mg/kg. In outline: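 Rats fitted with an aortic occlusion cuff or given sham surgery. Dosed 5 mg/kg/day sc in acidified captisol, or vehicle, for 2 weeks. End-point cardiac performance assessed by ultrasound and hemodynamics by direct catheterization.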

In another data set the target is Pkd1 (Rattus norvegicus) (UniProt Q9ERV0). Nature of the data set: Inhibition of PKD1 in rat ventricular myosyte assessed as inhibition of HDAC5 neuclear export. The method in brief: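 Neonatal rat ventricular myocytes infected with adenovirus encoding GFP-HDAC5 and plated on gelatin-coated wells. Cells exposed to compound and stimulated with PGF2α for 2 h, then fixed. Cytoplasmic versus nuclear GFP intensity quantified by high-content imaging.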
Pkd1 (Rattus norvegicus), sequence (Q9ERV0 as listed by the source): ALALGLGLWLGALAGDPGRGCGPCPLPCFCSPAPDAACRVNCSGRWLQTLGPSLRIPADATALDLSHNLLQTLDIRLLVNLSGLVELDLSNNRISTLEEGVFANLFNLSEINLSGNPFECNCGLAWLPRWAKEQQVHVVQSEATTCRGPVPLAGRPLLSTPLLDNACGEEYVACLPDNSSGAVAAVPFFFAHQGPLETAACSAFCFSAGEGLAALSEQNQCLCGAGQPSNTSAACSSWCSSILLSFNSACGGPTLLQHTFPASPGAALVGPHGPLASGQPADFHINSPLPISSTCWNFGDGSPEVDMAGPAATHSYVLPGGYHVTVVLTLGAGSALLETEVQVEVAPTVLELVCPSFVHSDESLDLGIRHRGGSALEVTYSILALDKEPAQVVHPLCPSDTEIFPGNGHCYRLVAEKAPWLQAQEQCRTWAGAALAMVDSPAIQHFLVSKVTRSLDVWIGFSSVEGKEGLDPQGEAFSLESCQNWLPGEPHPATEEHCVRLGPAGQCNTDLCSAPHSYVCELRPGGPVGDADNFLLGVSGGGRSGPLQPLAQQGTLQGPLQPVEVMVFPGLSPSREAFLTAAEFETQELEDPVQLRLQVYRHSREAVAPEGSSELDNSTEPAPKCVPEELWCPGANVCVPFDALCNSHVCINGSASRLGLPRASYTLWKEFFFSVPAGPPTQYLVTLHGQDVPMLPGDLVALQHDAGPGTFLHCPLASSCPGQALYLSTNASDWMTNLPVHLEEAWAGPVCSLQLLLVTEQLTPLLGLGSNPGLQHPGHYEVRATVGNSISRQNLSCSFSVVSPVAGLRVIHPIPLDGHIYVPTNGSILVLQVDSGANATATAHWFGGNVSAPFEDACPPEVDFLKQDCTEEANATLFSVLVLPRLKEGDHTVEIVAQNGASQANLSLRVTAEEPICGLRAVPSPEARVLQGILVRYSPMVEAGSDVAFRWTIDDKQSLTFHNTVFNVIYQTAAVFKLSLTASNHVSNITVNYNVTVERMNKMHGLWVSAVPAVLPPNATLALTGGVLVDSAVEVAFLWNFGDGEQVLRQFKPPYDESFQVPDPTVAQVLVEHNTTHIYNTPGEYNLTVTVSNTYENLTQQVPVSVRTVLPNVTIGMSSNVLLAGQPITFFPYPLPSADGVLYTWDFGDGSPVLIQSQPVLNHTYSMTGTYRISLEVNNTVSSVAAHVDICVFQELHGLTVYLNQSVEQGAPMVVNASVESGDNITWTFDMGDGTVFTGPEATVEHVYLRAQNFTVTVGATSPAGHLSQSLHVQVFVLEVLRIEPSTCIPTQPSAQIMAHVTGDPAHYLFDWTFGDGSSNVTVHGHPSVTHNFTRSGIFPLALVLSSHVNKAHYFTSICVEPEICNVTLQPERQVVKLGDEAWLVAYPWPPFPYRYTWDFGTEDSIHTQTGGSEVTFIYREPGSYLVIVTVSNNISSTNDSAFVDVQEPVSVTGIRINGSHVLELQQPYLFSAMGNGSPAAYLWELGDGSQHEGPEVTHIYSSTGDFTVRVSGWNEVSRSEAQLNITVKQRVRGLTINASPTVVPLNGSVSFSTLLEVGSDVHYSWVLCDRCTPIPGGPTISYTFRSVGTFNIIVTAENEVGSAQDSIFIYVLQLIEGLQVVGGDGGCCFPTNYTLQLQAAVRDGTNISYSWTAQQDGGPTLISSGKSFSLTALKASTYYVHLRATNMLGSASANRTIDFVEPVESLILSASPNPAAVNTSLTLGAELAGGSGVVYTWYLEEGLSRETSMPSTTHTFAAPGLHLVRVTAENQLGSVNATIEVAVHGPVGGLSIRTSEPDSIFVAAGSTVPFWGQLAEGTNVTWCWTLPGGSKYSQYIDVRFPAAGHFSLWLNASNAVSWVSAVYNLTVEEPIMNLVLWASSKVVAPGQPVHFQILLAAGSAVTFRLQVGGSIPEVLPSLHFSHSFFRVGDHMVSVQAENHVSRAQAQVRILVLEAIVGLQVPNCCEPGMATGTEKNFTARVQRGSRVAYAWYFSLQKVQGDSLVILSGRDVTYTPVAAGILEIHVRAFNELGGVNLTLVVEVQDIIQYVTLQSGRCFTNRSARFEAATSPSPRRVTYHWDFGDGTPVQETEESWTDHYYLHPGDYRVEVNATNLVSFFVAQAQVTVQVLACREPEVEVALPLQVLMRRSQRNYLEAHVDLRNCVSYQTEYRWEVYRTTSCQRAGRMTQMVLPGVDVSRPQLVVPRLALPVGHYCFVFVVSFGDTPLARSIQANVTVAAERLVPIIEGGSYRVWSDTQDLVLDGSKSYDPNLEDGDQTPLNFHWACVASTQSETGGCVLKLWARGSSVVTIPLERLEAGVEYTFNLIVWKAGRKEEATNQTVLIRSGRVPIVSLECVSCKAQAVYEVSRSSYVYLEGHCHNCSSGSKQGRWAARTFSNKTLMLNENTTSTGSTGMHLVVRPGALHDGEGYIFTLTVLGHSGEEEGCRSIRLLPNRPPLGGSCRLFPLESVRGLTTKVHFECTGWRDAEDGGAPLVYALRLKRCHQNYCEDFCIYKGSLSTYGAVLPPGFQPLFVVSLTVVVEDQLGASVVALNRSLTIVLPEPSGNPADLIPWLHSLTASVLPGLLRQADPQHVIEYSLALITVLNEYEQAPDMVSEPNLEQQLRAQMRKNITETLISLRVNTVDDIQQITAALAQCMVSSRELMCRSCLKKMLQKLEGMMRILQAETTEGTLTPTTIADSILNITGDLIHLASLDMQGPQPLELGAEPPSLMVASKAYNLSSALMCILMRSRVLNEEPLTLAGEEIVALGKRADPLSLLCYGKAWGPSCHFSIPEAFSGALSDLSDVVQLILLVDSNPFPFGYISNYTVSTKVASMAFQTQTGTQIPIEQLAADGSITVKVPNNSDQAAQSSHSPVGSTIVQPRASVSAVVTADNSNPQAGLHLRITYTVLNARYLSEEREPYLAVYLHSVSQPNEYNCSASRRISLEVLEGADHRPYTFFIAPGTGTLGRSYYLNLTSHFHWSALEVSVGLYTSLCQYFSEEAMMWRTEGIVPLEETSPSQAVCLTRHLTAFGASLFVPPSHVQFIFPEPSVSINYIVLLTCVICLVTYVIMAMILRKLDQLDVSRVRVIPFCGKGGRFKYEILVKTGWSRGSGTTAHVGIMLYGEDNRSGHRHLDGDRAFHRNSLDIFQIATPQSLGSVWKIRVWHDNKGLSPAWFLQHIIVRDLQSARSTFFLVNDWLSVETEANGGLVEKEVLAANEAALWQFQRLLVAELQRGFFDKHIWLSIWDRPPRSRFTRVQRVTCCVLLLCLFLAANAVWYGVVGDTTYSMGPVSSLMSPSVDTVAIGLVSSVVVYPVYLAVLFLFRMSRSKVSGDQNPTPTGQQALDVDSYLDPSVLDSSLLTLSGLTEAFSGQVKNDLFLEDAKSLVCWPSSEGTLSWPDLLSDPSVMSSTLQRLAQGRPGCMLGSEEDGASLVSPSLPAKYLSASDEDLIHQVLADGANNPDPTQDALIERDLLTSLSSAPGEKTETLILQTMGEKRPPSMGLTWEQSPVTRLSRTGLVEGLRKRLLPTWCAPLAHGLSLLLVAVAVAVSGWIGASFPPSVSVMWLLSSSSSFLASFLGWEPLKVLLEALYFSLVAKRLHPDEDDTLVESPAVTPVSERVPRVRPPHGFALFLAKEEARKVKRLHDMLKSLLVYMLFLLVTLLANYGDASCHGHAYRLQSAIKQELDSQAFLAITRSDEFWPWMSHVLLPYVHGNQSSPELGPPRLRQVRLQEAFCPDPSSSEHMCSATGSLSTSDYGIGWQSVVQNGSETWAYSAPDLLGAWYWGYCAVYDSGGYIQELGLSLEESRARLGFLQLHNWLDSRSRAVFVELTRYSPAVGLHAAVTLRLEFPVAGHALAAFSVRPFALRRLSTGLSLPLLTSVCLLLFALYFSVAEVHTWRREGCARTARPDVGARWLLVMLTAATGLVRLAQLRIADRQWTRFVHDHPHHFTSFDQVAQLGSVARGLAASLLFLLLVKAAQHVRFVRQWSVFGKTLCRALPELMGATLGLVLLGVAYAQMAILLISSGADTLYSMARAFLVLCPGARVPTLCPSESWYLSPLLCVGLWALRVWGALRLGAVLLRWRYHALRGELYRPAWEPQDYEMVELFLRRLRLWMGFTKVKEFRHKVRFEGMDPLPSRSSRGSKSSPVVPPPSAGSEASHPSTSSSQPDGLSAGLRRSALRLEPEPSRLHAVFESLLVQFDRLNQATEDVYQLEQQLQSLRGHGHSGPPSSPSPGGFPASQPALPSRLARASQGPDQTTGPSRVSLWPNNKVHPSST

A further data set has as its system Plasma. Kind of data set: Drug level in Dahl salt-sensitive rat plasma at 5 mg/kg, sc qd. Particulars: in vivo.
The nature of data set [12]: Drug level in Dahl salt-sensitive rat left ventricle at 5 mg/kg, sc qd. Particulars: in vivo, read-out: Drug uptake.
Data set [13] concerns Rattus norvegicus. Nature of the data set: Ex vivo inhibition of PKD in PBMC isolated from Dahl salt-sensitive sc dosed rat assessed as inhibition of PMA-induced HDAC phosphorylation.

Calls of active or inactive are those of the source. No cut-off for these calls is given here.

A word on the inhibition: it is how much of the control response was suppressed. The term IC50 denotes the concentration that gives 50% inhibition. Higher therefore signals lower potency. Usually half-life stands for how long it takes for the measured level to halve. Low readings indicate fast loss, high ones slow loss.

Calcium/calmodulin-dependent protein kinase type 1D (Homo sapiens), sequence (Q8IU85 whole entry, looked up): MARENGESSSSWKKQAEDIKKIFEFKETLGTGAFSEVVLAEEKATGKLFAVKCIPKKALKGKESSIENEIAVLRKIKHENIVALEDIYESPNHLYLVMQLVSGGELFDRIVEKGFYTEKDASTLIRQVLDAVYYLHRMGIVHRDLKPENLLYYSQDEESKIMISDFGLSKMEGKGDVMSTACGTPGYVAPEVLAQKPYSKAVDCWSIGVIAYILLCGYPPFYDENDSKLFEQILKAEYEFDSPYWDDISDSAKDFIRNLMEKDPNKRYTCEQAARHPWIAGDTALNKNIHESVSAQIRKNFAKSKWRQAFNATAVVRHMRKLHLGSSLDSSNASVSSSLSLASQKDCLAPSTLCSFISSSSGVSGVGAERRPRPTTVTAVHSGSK

As for `NC(=O)c1cc(-c2ccnc(NC3CCCCC3)c2)nc(N2CCNCC2)c1`, the inhibition entry (in data set [1]; on Pkd1 (Rattus norvegicus)) was “Active” in each case. For the same compound, the figures for the IC50 in [2] and in data set [9] were 9 nM and 3000 nM, respectively. Also, in [3], the clearance was 97 mL/min/kg. The half-life in [4] was 3.8 h. Moreover, the inhibition in data set [5] came out at 6%; in [6] it was 24%; in data set [7], 2%; in [8] it was 22%. Also, the inhibition entry in the data set filed under Rattus norvegicus [10] and in the data set with Rattus norvegicus [11] was “inactive” in each case. Further, the concentration in the data set with Plasma was determined as 0.23 µM; in data set [12] it was 12 µM. Further, in the data set on Rattus norvegicus [13], the outcome was Active.

The values above are taken from ChEMBL document CHEMBL1212911, “Identification of potent and selective amidobipyridyl inhibitors of protein kinase D” (J Med Chem, 2010).
